Reference: ChEMBL document CHEMBL4364287, “Enhanced Inhibition of Influenza A Virus Adhesion by Di- and Trivalent Hemagglutinin Inhibitors” (J Med Chem, 2019)
Calls of active or inactive are those of the source. The calls are words filed in the database; no cut-off is given here.

Key:
[1] = Inhibition of sensor loaded biotinylated-LAMP1 binding to Influenza A virus (A/Netherlands/178/1995(H3N2)) H3 hemagglutinin expressed in Influenza virus WU95 in presence of NA inhibitor oseltamivir carboxylate by biolayer interferometric analysis
Summary of the method: (§1)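 OctetRed BLI: streptavidin sensors were saturated with biotinylated LAMP1 in PBS pH 7.4. They were dipped into WU95 (8 HAU, 2.5 × 10^8 particles per well) preincubated 4 h at room temperature with compound and 10 µM (end concentration) oseltamivir carboxylate. Initial binding rate was compared with a no-compound control.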

[2] = system: Influenza A virus (A/Netherlands/178/1995(H3N2)); assay: Potency index, ratio of compound 7 IC50 to test compound IC50 for inhibition of sensor loaded biotinylated-LAMP1 binding to Influenza A virus (A/Netherlands/178/1995(H3N2)) H3 hemagglutinin expressed in Influenza virus WU95
Influenza A virus [3] = assay: (§2) Antiviral activity against Influenza A virus WU95 expressing Influenza A virus (A/Netherlands/178/1995(H3N2)) H3 hemagglutinin infected in MDCK2 cells at 20 nM preincubated with virus for 4 hrs followed by cell infection and measured after 2 hrs by DAPI staining-based assay; assay type: functional, organism-based
Summary of the method: (§3)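 WU95 was preincubated 4 h at room temperature in Opti-mem with or without 15 µM compound, ±10 µM oseltamivir carboxylate. The mixture was diluted 500-fold onto confluent MDCK-II for 2 h, giving end concentrations of 30 nM compound, 20 nM OC and MOI 0.01. Cells were washed, kept overnight at 37 °C with 10 nM bafilomycin, then fixed and nucleoprotein-immunostained.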

[4] = system: Influenza A virus (A/Netherlands/178/1995(H3N2)); assay: Inhibition of sensor loaded biotinylated-LAMP1 binding to Influenza A virus (A/Netherlands/178/1995(H3N2)) H3 hemagglutinin expressed in Influenza virus WU95 at 20 uM in presence of NA inhibitor oseltamivir carboxylate by biolayer interferometric analysis; summary of the method: as §1
[5] = Inhibition of Influenza A virus (A/Netherlands/178/1995(H3N2)) H3 hemagglutinin expressed in Influenza virus WU95 assessed as reduction in human erythrocytes hemagglutination preincubated for 4 hrs followed by erythrocytes addition and measured after 2 hrs; assay type: cell-based
Summary of the method: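 Four hemagglutination units of virus were preincubated 4 h at room temperature with limiting compound dilutions in the presence of oseltamivir carboxylate. Then 0.5% (v/v) erythrocytes were added for 2 h at 4 °C. The lowest inhibiting concentration was recorded; two experiments were run in duplicate and means are reported.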

[6] = system: Influenza A virus (A/Netherlands/178/1995(H3N2)); assay: Potency index, ratio of compound 8 IC50 to test compound IC50 for Inhibition of Influenza A virus (A/Netherlands/178/1995(H3N2)) H3 hemagglutinin expressed in Influenza virus WU95 assessed as reduction in human erythrocytes hemagglutination; assay type: cell-based
[7] = system: Influenza A virus (A/Netherlands/178/1995(H3N2)); assay: Inhibition of sensor loaded biotinylated-LAMP1 binding to Influenza A virus (A/Netherlands/178/1995(H3N2)) H3 hemagglutinin expressed in Influenza virus WU95 at 3 uM in presence of NA inhibitor oseltamivir carboxylate by biolayer interferometric analysis; summary of the method: as §1
[8] = system: Influenza A virus (A/Bilthoven/1761/1976(H3N2)); assay: Inhibition of sensor loaded biotinylated-LAMP1 binding to Influenza A virus (A/Bilthoven/1761/1976(H3N2)) H3 hemagglutinin expressed in Influenza virus VI75 at 3 uM by biolayer interferometric analysis
Summary of the method: (§4)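 BLI with streptavidin sensors loaded to saturation with biotinylated LAMP1 (PBS, pH 7.4). VI75 virus was preincubated 4 h at room temperature with 3 µM compound, without or with 10 µM oseltamivir carboxylate. Initial virus binding rate was compared with a compound-free control.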

[9] = system: Influenza A virus (A/Bilthoven/1761/1976(H3N2)); assay: Inhibition of sensor loaded biotinylated-LAMP1 binding to Influenza A virus (A/Bilthoven/1761/1976(H3N2)) H3 hemagglutinin expressed in Influenza virus VI75 at 3 uM in presence of NA inhibitor oseltamivir carboxylate by biolayer interferometric analysis; summary of the method: as §4
Influenza A virus [10] = assay: Antiviral activity against Influenza A virus WU95 expressing Influenza A virus (A/Netherlands/178/1995(H3N2)) H3 hemagglutinin infected in MDCK2 cells at 30 nM preincubated with virus for 4 hrs followed by cell infection and measured after 2 hrs by DAPI staining-based assay; assay type: functional, organism-based; summary of the method: as §3
Influenza A virus [11] = assay: as §2, with “cells at 30 nM preincubated” for “cells at 20 nM preincubated”, “2 hrs in presence of 20 nM NA inhibitor oseltamivir carboxylate by DAPI” for “2 hrs by DAPI”; assay type: functional, organism-based; summary of the method: as §3
Influenza A virus [12] = assay: as §2, with “assessed as reduction in virus-induced cytopathogenicity” for “at 20 nM”, “3 days” for “2 hrs”; assay type: functional, organism-based
Summary of the method: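 WU95 virus was preincubated 4 h at room temperature in Opti-mem with varying compound concentrations. It was then inoculated onto confluent MDCK-II cells at MOI 0.005 and held 3 days with 1 µg/ml TPCK-trypsin to allow multiple rounds of infection. Cells were fixed and DAPI-stained, and monolayers inspected visually; absence of stained cells was taken as cell killing.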

Influenza A virus [13] = assay: Antiviral activity against Influenza A virus WU95 expressing Influenza A virus (A/Netherlands/178/1995(H3N2)) H3 hemagglutinin infected in MDCK2 cells preincubated with virus for 4 hrs followed by cell infection and measured at 7 hrs post-infection by DAPI staining-based assay; assay type: functional, organism-based
Summary of the method: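 Single-cycle infection: WU95 in Opti-mem was preincubated 4 h at room temperature with varying compound concentrations. Confluent MDCK-II cells were inoculated in triplicate at MOI 0.005 and fixed at 7 h post-infection in methanol (−20 °C, 5 min). Cells were immunostained for nucleoprotein (HB65, Alexa 488 secondary), counterstained with DAPI, and infected cells per well were counted.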

MDCK-II = assay: Cytotoxicity against MDCK2 cells assessed as reduction in cell viability measured after 24 hrs by WST1 assay; assay type: cell-based, Canis lupus familiaris; details: dog
Summary of the method: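 MDCK-II cells were incubated 24 h in Opti-mem with compounds at different concentrations. Cell number and viability were then read by WST-1 assay.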

## CC(=O)N[C@H]1[C@H]([C@H](O)[C@H](O)CO)O[C@@](OC[C@H]2O[C@@H](O[C@H]3[C@H](O)[C@@H](O)[C@H](OCc4cn([C@@H]5O[C@H](CO)[C@@H](n6cc(-c7ccc(-c8cn([C@H]9[C@H](O)[C@@H](O)[C@H](n%10cc(CO[C@@H]%11O[C@H](CO)[C@@H](O[C@@H]%12O[C@H](CO[C@]%13(C(=O)O)C[C@H](O)[C@@H](NC(C)=O)[C@H]([C@H](O)[C@H](O)CO)O%13)[C@H](O)[C@H](O)[C@H]%12O)[C@H](O)[C@H]%11O)nn%10)O[C@@H]9CO)nn8)cc7)nn6)[C@H](O)[C@H]5O)nn4)O[C@@H]3CO)[C@H](O)[C@@H](O)[C@H]2O)(C(=O)O)C[C@@H]1O
[1]
  IC50: 13 µM
[2]
  Ratio IC50: 23

## CCC(CC)O[C@@H]1C=C(C(=O)O)C[C@H](N)[C@H]1NC(C)=O
Influenza A virus [3]
  Activity: Active

## CC(=O)N[C@H]1[C@H](O[C@H]2[C@@H](O)[C@@H](CO)O[C@@H](O[C@H]3[C@H](O)[C@@H](O)[C@H](n4cc(-c5ccc(-c6cn(CCCC(=O)Nc7cccc(-c8cc(-c9cccc(NC(=O)CCCn%10cc(-c%11ccc(-c%12cn([C@@H]%13O[C@H](CO)[C@@H](O[C@@H]%14O[C@H](CO)[C@H](O)[C@H](O[C@@H]%15O[C@H](CO)[C@@H](O[C@@H]%16O[C@H](CO)[C@H](O)[C@H](O)[C@H]%16O)[C@H](O)[C@H]%15NC(C)=O)[C@H]%14O)[C@H](O)[C@H]%13O)nn%12)cc%11)nn%10)c9)cc(-c9cccc(NC(=O)CCCn%10cc(-c%11ccc(-c%12cn([C@@H]%13O[C@H](CO)[C@@H](O[C@@H]%14O[C@H](CO)[C@H](O)[C@H](O[C@@H]%15O[C@H](CO)[C@@H](O[C@@H]%16O[C@H](CO)[C@H](O)[C@H](O)[C@H]%16O)[C@H](O)[C@H]%15NC(C)=O)[C@H]%14O)[C@H](O)[C@H]%13O)nn%12)cc%11)nn%10)c9)c8)c7)nn6)cc5)nn4)O[C@@H]3CO)[C@@H]2O)O[C@H](CO)[C@@H](O[C@@H]2O[C@H](CO)[C@H](O)[C@H](O)[C@H]2O)[C@@H]1O
[4]
  inhibition: inactive

## C#CCO[C@@H]1O[C@H](CO)[C@@H](O[C@@H]2O[C@H](CO[C@]3(C(=O)O)C[C@H](O)[C@@H](NC(C)=O)[C@H]([C@H](O)[C@H](O)CO)O3)[C@H](O)[C@H](O)[C@H]2O)[C@H](O)[C@H]1NC(C)=O
[1]
  IC50: 304 µM

## CC(=O)N[C@H]1[C@H]([C@H](O)[C@H](O)CO)O[C@@](OC[C@H]2O[C@@H](O[C@H]3[C@H](O)[C@@H](O)[C@H](OCc4cn(CCCC(=O)Nc5cccc(-c6cc(-c7cccc(NC(=O)CCCn8cc(CO[C@@H]9O[C@H](CO)[C@@H](O[C@@H]%10O[C@H](CO[C@]%11(C(=O)O)C[C@H](O)[C@@H](NC(C)=O)[C@H]([C@H](O)[C@H](O)CO)O%11)[C@H](O)[C@H](O)[C@H]%10O)[C@H](O)[C@H]9O)nn8)c7)cc(-c7cccc(NC(=O)CCCn8cc(CO[C@@H]9O[C@H](CO)[C@@H](O[C@@H]%10O[C@H](CO[C@]%11(C(=O)O)C[C@H](O)[C@@H](NC(C)=O)[C@H]([C@H](O)[C@H](O)CO)O%11)[C@H](O)[C@H](O)[C@H]%10O)[C@H](O)[C@H]9O)nn8)c7)c6)c5)nn4)O[C@@H]3CO)[C@H](O)[C@@H](O)[C@H]2O)(C(=O)O)C[C@@H]1O
[1]
  IC50: 15 µM
[2]
  Ratio IC50: 20
[5]
  Ki: 53 µM
[6]
  Ratio IC50: 7

## CC(=O)N[C@H]1[C@H](O[C@H]2[C@@H](O)[C@@H](CO)O[C@@H](O[C@H]3[C@H](O)[C@@H](O)[C@H](n4cc(-c5ccc(-c6cn(CCCC(=O)Nc7cccc(-c8cc(-c9cccc(NC(=O)CCCn%10cc(-c%11ccc(-c%12cn([C@@H]%13O[C@H](CO)[C@@H](O[C@@H]%14O[C@H](CO)[C@H](O)[C@H](O[C@@H]%15O[C@H](CO)[C@@H](O[C@@H]%16O[C@H](CO[C@]%17(C(=O)O)C[C@H](O)[C@@H](NC(C)=O)[C@H]([C@H](O)[C@H](O)CO)O%17)[C@H](O)[C@H](O)[C@H]%16O)[C@H](O)[C@H]%15NC(C)=O)[C@H]%14O)[C@H](O)[C@H]%13O)nn%12)cc%11)nn%10)c9)cc(-c9cccc(NC(=O)CCCn%10cc(-c%11ccc(-c%12cn([C@@H]%13O[C@H](CO)[C@@H](O[C@@H]%14O[C@H](CO)[C@H](O)[C@H](O[C@@H]%15O[C@H](CO)[C@@H](O[C@@H]%16O[C@H](CO[C@]%17(C(=O)O)C[C@H](O)[C@@H](NC(C)=O)[C@H]([C@H](O)[C@H](O)CO)O%17)[C@H](O)[C@H](O)[C@H]%16O)[C@H](O)[C@H]%15NC(C)=O)[C@H]%14O)[C@H](O)[C@H]%13O)nn%12)cc%11)nn%10)c9)c8)c7)nn6)cc5)nn4)O[C@@H]3CO)[C@@H]2O)O[C@H](CO)[C@@H](O[C@@H]2O[C@H](CO)[C@H](O)[C@H](O)[C@H]2O)[C@@H]1O
[1]
  IC50: 0.71 µM
[2]
  Ratio IC50: 428
[7]
  inhibition: Active
[8]
  inhibition: Active
[9]
  inhibition: Active
[5]
  Ki: 10.3 µM
[6]
  Ratio IC50: 35
Influenza A virus [10]
  Activity: Active
Influenza A virus [11]
  Activity: Active

## CC(=O)N[C@H]1[C@H](O[C@H]2[C@@H](O)[C@@H](CO)O[C@@H](O[C@H]3[C@H](O)[C@@H](O)[C@H](OCc4cn(CCCC(=O)Nc5cccc(-c6cc(-c7cccc(NC(=O)CCCn8cc(CO[C@@H]9O[C@H](CO)[C@@H](O[C@@H]%10O[C@H](CO)[C@H](O)[C@H](O[C@@H]%11O[C@H](CO)[C@@H](O[C@@H]%12O[C@H](CO[C@]%13(C(=O)O)C[C@H](O)[C@@H](NC(C)=O)[C@H]([C@H](O)[C@H](O)CO)O%13)[C@H](O)[C@H](O)[C@H]%12O)[C@H](O)[C@H]%11NC(C)=O)[C@H]%10O)[C@H](O)[C@H]9O)nn8)c7)cc(-c7cccc(NC(=O)CCCn8cc(CO[C@@H]9O[C@H](CO)[C@@H](O[C@@H]%10O[C@H](CO)[C@H](O)[C@H](O[C@@H]%11O[C@H](CO)[C@@H](O[C@@H]%12O[C@H](CO[C@]%13(C(=O)O)C[C@H](O)[C@@H](NC(C)=O)[C@H]([C@H](O)[C@H](O)CO)O%13)[C@H](O)[C@H](O)[C@H]%12O)[C@H](O)[C@H]%11NC(C)=O)[C@H]%10O)[C@H](O)[C@H]9O)nn8)c7)c6)c5)nn4)O[C@@H]3CO)[C@@H]2O)O[C@H](CO)[C@@H](O[C@@H]2O[C@H](CO[C@]3(C(=O)O)C[C@H](O)[C@@H](NC(C)=O)[C@H]([C@H](O)[C@H](O)CO)O3)[C@H](O)[C@H](O)[C@H]2O)[C@@H]1O
Influenza A virus [12]
  Activity: Active
[1]
  IC50: 4.3 µM
[2]
  Ratio IC50: 71
[7]
  inhibition: Active
[8]
  inhibition: Active
[9]
  inhibition: Active
Influenza A virus [13]
  IC50: 15 µM
MDCK-II
  Activity: Non-Toxic
